A word on the IC50: it is the concentration needed to halve the response being measured. By inhibition is commonly meant the share of the control response that was lost under treatment.

Activity calls are given as the source filed them. The rule behind the calls is not given here. Where only a bound is given, the exact number is not on record here.

For one assay, the system named is MDA-MB-231. Briefly: Cytotoxicity against human MDA-MB-231 cells assessed as growth inhibition after 48 hrs by MTT assay. In kind it is functional, cell-based. To be noted: MDA-MB-231, 48 h.
The test system of the next assay is DU-145. Briefly: Cytotoxicity against human DU145 cells assessed as growth inhibition after 48 hrs by MTT assay. It is filed as functional, cell-based. To be noted: DU-145, 48 h.
Assay [1] deals with Signal transducer and activator of transcription 3 (Homo sapiens) (UniProt P40763). The assay can be described thus: Inhibition of IL-6-induced STAT3 phosphorylation in overnight starved human MCF7 cells at 2 to 6 uM preincubated for 2 hrs followed by IL-6 induction by Western blot analysis. It is filed as cell-based. In outline:
(§1)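 Cells were serum-starved overnight and pretreated with compound for 2 h. They were then stimulated with IL-6. Lysates were immunoblotted for phospho-STAT3.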
(In western blotting, separated proteins are transferred to a membrane and probed.)

Assay [2] has the same target. Briefly: Inhibition of IL-6-induced STAT3 phosphorylation in overnight starved human MDA-MB-231 cells preincubated for 2 hrs followed by IL-6 induction by Western blot analysis. In kind it is cell-based. The essentials:
as §1

The target is the same in assay [3]. The assay can be described thus: Inhibition of STAT3-mediated luciferase activity in human HeLa cells at 2 uM after 12 hrs by luminescence assay relative to control. It is filed as cell-based. The essentials: (§2)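 HeLa cells, which have constitutive STAT3, were transfected with a STAT3-dependent dual luciferase reporter. Reporter luminescence was measured after compound exposure. Values are mean ± SD of triplicate experiments and are compared with vehicle-treated control.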

In assay [4] the target is Serine/threonine-protein kinase mTOR (Homo sapiens) (UniProt P42345). The assay can be described thus: Inhibition of mTOR phosphorylation in human MDA-MB-231 cells at 1 to 4 uM after 12 hrs by Western blot analysis. It is filed as cell-based.
Assay [5] deals with Signal transducer and activator of transcription 3 (Homo sapiens) (UniProt P40763). The assay can be described thus: Inhibition of STAT3-mediated luciferase activity in human HeLa cells at 4 uM after 12 hrs by luminescence assay relative to control. It is filed as cell-based. The essentials:
as §2

Assay [6] has the same target. The assay can be described thus: Inhibition of STAT3-mediated luciferase activity in human HeLa cells after 12 hrs by luminescence assay. In kind it is cell-based. The essentials:
as §2

Assay [7] shares this target. The assay can be described thus: Inhibition of STAT3 phosphorylation at Y705 in human MDA-MB-231 cells after 12 hrs by Western blot analysis. In kind it is cell-based. The essentials:
(§3)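 Cells were exposed for 12 h. Whole-cell lysates were immunoblotted with a Y705-phospho-STAT3-specific antibody and for total STAT3.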

Assay [8] has the same target. Briefly: Inhibition of STAT3 phosphorylation at Y705 in human MCF7 cells after 12 hrs by Western blot analysis. It is filed as cell-based. In outline: as §3
Assay [9] has the same target. Briefly: Inhibition of STAT3 phosphorylation at Y705 in human MDA-MB-435S cells after 12 hrs by Western blot analysis. In kind it is cell-based. In outline: as §3
Assay [10] deals with Proto-oncogene tyrosine-protein kinase Src (Homo sapiens) (UniProt P12931). The assay can be described thus: Inhibition of Src phosphorylation in human MDA-MB-231 cells at 1 to 4 uM after 12 hrs by Western blot analysis. In kind it is cell-based.
Sequence of Proto-oncogene tyrosine-protein kinase Src (Homo sapiens) (P12931 2-536 limits assumed): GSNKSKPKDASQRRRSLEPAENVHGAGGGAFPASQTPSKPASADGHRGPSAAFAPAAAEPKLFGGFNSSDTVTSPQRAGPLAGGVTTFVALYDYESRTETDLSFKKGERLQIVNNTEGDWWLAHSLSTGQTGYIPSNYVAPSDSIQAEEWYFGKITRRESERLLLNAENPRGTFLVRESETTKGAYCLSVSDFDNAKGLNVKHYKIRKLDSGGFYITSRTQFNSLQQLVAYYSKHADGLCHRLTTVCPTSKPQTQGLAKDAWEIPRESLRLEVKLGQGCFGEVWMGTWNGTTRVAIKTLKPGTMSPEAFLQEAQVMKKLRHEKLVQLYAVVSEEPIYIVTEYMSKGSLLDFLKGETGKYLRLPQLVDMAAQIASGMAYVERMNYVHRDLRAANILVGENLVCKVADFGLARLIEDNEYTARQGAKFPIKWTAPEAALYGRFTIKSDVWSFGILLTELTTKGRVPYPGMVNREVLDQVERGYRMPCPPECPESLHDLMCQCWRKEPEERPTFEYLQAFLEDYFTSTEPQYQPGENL
For assay [11], the target named is Mitogen-activated protein kinase; ERK1/ERK2 (Homo sapiens) (UniProt P27361+P28482). Briefly: Inhibition of ERK1/2 phosphorylation in human MDA-MB-231 cells at 1 to 4 uM after 12 hrs by Western blot analysis. It is filed as cell-based.
Sequence of Mitogen-activated protein kinase; ERK1/ERK2 (Homo sapiens) (P27361 whole entry, looked up): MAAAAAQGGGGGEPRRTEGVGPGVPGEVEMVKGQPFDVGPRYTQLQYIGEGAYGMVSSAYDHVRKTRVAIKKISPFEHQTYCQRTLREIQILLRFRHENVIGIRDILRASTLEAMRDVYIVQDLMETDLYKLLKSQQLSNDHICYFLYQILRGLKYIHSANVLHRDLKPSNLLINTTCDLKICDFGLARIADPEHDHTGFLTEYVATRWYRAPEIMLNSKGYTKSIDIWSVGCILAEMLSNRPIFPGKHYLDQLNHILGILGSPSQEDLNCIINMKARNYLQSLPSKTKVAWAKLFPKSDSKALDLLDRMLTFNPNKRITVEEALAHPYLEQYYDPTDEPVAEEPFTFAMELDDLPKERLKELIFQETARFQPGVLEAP
Sequence of Mitogen-activated protein kinase; ERK1/ERK2 (Homo sapiens) (P28482 whole entry, looked up): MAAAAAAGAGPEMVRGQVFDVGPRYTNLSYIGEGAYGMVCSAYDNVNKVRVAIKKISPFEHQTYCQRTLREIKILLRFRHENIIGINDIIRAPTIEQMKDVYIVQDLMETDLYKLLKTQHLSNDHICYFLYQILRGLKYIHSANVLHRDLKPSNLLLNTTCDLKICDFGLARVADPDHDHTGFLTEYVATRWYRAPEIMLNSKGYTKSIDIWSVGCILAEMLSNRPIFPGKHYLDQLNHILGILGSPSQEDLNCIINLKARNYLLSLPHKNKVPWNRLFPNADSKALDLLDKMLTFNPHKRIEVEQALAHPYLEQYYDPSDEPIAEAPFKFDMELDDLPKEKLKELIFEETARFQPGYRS
The test system of another assay is MCF7. The assay can be described thus: Cytotoxicity against human MCF7 cells assessed as growth inhibition after 48 hrs by MTT assay. It is filed as functional, cell-based. To be noted: MCF7, 48 h. (Tetrazolium assays rely on reduction of a dye to a coloured formazan, in cell work by metabolically active cells.)
The test system of a further assay is A549. Briefly: Cytotoxicity against human A549 cells assessed as growth inhibition after 48 hrs by MTT assay. In kind it is functional, cell-based. To be noted: A549, 48 h.
Assay [12] is described as follows: Cytotoxicity against human MDA-MB-435S cells assessed as growth inhibition after 48 hrs by MTT assay. In kind it is functional, cell-based.
Assay [13] can be described thus: Cytotoxicity against human PANC1 cells assessed as growth inhibition after 48 hrs by MTT assay. It is filed as functional, cell-based. To be noted: PANC-1, 48 h.
Assay [14] can be described thus: Cytotoxicity against human HL-7702 cells assessed as growth inhibition after 48 hrs by MTT assay. It is filed as cell-based. To be noted: L02, 48 h.
The next assay has as its system SMMC-7721. Briefly: Cytotoxicity against human SMMC7721 cells assessed as growth inhibition after 48 hrs by MTT assay. It is filed as functional, cell-based. The note with it: SMMC-7721, 48 h.

Sequence of Signal transducer and activator of transcription 3 (Homo sapiens) (P40763 whole entry): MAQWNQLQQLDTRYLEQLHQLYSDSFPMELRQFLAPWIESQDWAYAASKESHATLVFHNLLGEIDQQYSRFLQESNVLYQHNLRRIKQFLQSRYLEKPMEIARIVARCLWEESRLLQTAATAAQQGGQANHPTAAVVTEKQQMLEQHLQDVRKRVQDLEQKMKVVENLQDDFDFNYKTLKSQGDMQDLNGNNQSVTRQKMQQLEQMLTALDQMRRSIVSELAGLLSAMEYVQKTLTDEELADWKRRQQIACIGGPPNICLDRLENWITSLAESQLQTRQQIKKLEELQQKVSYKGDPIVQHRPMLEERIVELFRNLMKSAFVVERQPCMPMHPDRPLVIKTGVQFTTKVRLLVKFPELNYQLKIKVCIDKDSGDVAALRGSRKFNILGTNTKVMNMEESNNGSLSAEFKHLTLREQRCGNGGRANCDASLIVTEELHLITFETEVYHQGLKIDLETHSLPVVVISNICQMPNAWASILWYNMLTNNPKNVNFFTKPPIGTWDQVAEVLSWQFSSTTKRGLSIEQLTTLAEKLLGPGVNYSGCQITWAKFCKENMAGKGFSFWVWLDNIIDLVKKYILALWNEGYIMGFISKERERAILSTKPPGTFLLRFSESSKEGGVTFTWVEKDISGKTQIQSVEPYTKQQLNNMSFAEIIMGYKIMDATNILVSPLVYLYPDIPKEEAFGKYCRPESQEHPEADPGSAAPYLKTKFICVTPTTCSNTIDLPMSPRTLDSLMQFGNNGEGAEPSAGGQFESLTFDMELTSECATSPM

Take `O=C(NC1CCCCC1)C1=Cc2cc(Br)ccc2S1(=O)=O`: the concentration for half-maximal inhibition (IC50) in the assay with MDA-MB-231 and in the assay with DU-145 was 5730 nM each time.
With `O=C(C1=Cc2cc(Br)ccc2S1(=O)=O)N1CCCCC1`, the inhibition entry in assay [1] was “Active”. Moreover, the inhibition entry in [2] was “Dose-dependent effect”; in assay [3], 14%; in assay [5], 48%; in assay [6] it was “Dose-dependent effect”; in assay [7], “Dose-dependent effect”; in [8], “Dose-dependent effect”. Also, the inhibition result in assay [9] is “Dose-dependent effect”. Further, the inhibition entry in assay [4], in [10] and in [11] was “inactive” each time.
Regarding `O=[N+]([O-])c1ccc2c(c1)S(=O)(=O)C=C2`, the concentration for half-maximal inhibition (IC50) in the assay with MCF7 came to 2160 nM; in the assay with A549, 2500 nM; in assay [12] it was 1870 nM; in the assay with MDA-MB-231, 1560 nM; in [13], 2900 nM; with DU-145 it was 2500 nM. Further, the inhibition in [5] turned out to be 36%. Besides, the inhibition result in assay [7], in assay [8] and in assay [9] was “Active” in each case.
`O=C(Nc1cccc(Cl)c1)C1=Cc2c(Br)cccc2S1(=O)=O`: the concentration for half-maximal inhibition (IC50) worked out at 2210 nM in the assay on MDA-MB-231 and 3390 nM in the assay with DU-145.
With `Cc1ccc(OC(=O)C2=Cc3c(Br)cccc3S2(=O)=O)cc1`, the half-inhibitory concentration (IC50) in the assay with MDA-MB-231 and with DU-145 was more than 15000 nM in each case.
`O=C(C1=Cc2cc(Br)ccc2S1(=O)=O)N1CCOCC1`: the IC50 was determined as 1050 nM with MCF7; 2310 nM in the assay on A549; 800 nM in [12]; 1040 nM in the assay with MDA-MB-231; 3950 nM in assay [13]; 1910 nM with DU-145.
Turning to `O=C(C1=Cc2cc(Br)ccc2S1(=O)=O)N1CCCC1`, the 50% inhibitory concentration (IC50) in the assay on MCF7 is 1380 nM; in the assay with A549, 3470 nM; in assay [12], 940 nM; in the assay on MDA-MB-231 it was 1270 nM; in assay [13], 3470 nM; in the assay with DU-145, 1540 nM.
Take `O=C(Nc1ccccc1)C1=Cc2c(Br)cccc2S1(=O)=O`: the IC50 in assay [14] is 15000 nM; with MCF7, 1730 nM; in the assay with A549, 4090 nM; with SMMC-7721 it was 2400 nM; in assay [12], 1390 nM; in the assay on MDA-MB-231 it was 1740 nM. Besides, the values for the half-maximal inhibitory concentration (IC50) (in [13]; in the assay with DU-145) were 6670 nM and 2640 nM, respectively.
Regarding `O=C(Nc1ccc(Cl)cc1)C1=Cc2c(Br)cccc2S1(=O)=O`, the concentration for half-maximal inhibition (IC50) is 3780 nM in the assay on MDA-MB-231 and 6340 nM in the assay with DU-145.
Regarding `CC(C)(C)NC(=O)C1=Cc2cc(Br)ccc2S1(=O)=O`, the IC50 was found to be 1270 nM in the assay on MCF7; 2850 nM in the assay on A549; 820 nM in assay [12]; 1340 nM in the assay on MDA-MB-231; 3340 nM in assay [13]; 1350 nM in the assay with DU-145.
In the case of `Cc1ccc(NC(=O)C2=Cc3c(Br)cccc3S2(=O)=O)cc1`, the figures for the IC50 in the assay with MDA-MB-231 and in the assay on DU-145 were 2460 nM and 3030 nM, respectively.
The corresponding values for `O=C(Nc1ccccc1)C1=Cc2cc(Br)ccc2S1(=O)=O` are 1720 nM and 2770 nM.
The corresponding values for `O=C(Nc1ccc2c(c1)C=C(C(=O)N1CCCCC1)S2(=O)=O)c1ccccc1` are 1680 nM and 2070 nM.
For the compound `CCN(CC)C(=O)C1=Cc2cc(Br)ccc2S1(=O)=O`, the IC50 in the assay with MCF7 is 890 nM; with A549, 1580 nM; in assay [12], 1540 nM; with MDA-MB-231 it was 1670 nM; in assay [13], 1940 nM; in the assay with DU-145, 1460 nM.
As to `CC(C)NC(=O)C1=Cc2cc(Br)ccc2S1(=O)=O`, the IC50 came to 15000 nM in [14]; 1240 nM in the assay on MCF7; 2970 nM with A549; 2400 nM in the assay on SMMC-7721; 930 nM in assay [12]; 1090 nM in the assay with MDA-MB-231. Moreover, the figures for the IC50 (in [13]; in the assay with DU-145) were 5050 nM and 2170 nM, respectively.
As to `CCCCNC(=O)C1=Cc2cc(Br)ccc2S1(=O)=O`, the IC50 with MDA-MB-231 was 2310 nM; with DU-145, 3860 nM.
On to `O=C(Nc1ccccc1)C1=Cc2cc([N+](=O)[O-])ccc2S1(=O)=O`, for which the results for the IC50 with MDA-MB-231 and in the assay with DU-145 were 3040 nM and 5190 nM, respectively.
`CN(C(=O)C1=Cc2cc(Br)ccc2S1(=O)=O)c1ccccc1`: the half-maximal inhibitory concentration (IC50) in the assay on MCF7 was determined as 1130 nM; in the assay on A549, 2080 nM; in assay [12], 950 nM; with MDA-MB-231, 880 nM; in assay [13], 4380 nM; in the assay with DU-145, 1260 nM.
Turning to `O=C(Nc1ccccc1)C1=Cc2cc(NC(=O)c3ccccc3)ccc2S1(=O)=O`, the concentration for half-maximal inhibition (IC50) in the assay on MDA-MB-231 is 3210 nM; in the assay with DU-145, 6210 nM.
For the compound `CC1CCCN(C(=O)C2=Cc3cc(Br)ccc3S2(=O)=O)C1` (stereo unspecified), the IC50 was 1260 nM in the assay with MCF7; 1940 nM in the assay on A549; 1370 nM in assay [12]; 1070 nM in the assay on MDA-MB-231; 2980 nM in [13]; 1410 nM in the assay on DU-145.
In the case of `O=C(Nc1ccccc1)C1=Cc2ccc(Br)cc2S1(=O)=O`, the concentration for half-maximal inhibition (IC50) in the assay with MDA-MB-231 was 1840 nM; in the assay with DU-145, 2660 nM.
On to `CC1CCCCN1C(=O)C1=Cc2cc(Br)ccc2S1(=O)=O` (stereo unspecified), for which the concentration for half-maximal inhibition (IC50) with MCF7 is 990 nM; in the assay with A549, 1300 nM; in assay [12] it was 980 nM; in the assay on MDA-MB-231 it was 950 nM; in assay [13] it was 2140 nM; in the assay with DU-145 it was 980 nM.

These data come from ChEMBL document CHEMBL3632496, “Novel 2-Carbonylbenzo[b]thiophene 1,1-Dioxide Derivatives as Potent Inhibitors of STAT3 Signaling Pathway” (ACS Med Chem Lett, 2015).
